High-throughput results as filed in PubChem.
Most compounds without a hit are left out; they make up all but 2% or so of the library.
ARNT TACC3 PPI: ARNT/TACC3 interaction disruption; Q9Y6A5; AlphaScreen His-ARNT PAS-B/GST-TACC3 binding, luminescence; TACC3 fragment carries E629A point mutation; inhibition, % at 9.99 µM; 390,000 tested, 0.66% active;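 active means mean inhibition of replicates at least 50% and at least half of replicates each reaching 50%; inconclusive means half or more replicates reach 50% but mean below 50%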;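 further: 0% = complete ARNT plus TACC3 wells and 100% = ARNT alone without TACC3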
HGIII-sPLA2 inh: Inhibits HGIII-sPLA2 liposome hydrolysis, primary screen | Q9NZ20 | QFRET BODIPY PC-A2 liposome hydrolysis, fluorescence | inhibition, % at 12.2 µM | 370,000 tested, 0.56% active;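 active means inhibition above mean plus 3 SD of compounds lying within the high and low control bounds, cut at about 19% in these data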;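 further: 0% = median of test compound wells and 100% = no enzyme DMSO wells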
Target sequence (Q9NZ20 whole entry, looked up): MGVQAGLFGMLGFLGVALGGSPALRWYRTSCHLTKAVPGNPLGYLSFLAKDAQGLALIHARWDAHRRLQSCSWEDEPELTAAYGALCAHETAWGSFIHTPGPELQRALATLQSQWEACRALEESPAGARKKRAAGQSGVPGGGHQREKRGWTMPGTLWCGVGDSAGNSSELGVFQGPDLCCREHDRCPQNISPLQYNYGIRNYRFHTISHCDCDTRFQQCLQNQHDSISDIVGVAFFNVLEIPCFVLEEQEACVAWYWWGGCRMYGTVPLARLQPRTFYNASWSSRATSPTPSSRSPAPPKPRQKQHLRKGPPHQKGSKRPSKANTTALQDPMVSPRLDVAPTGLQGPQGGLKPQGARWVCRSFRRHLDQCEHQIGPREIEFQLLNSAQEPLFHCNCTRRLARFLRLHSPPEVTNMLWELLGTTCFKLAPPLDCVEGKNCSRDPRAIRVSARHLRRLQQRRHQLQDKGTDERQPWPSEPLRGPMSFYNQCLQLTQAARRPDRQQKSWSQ
SR-BI HDL uptake: blocks mouse SR-BI lipid uptake from DiI-HDL | ldlA[mSR-BI] CHO cells, DiI-HDL uptake fluorescence, 3 h | Q61009 | 320,000 tested, 0.96% active | inhibition, % at 12.5 µM;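 active means mean replicate inhibition of at least 70% and a set share of replicates each scoring 70 or more; inconclusive means meets just one of the two criteria; inactive means fails both criteria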;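 further: 0% = median of neutral control wells and 100% = median of positive control wells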
XiGFP reactiv: X-chromosome reactivation activator; XiGFP mouse fibroblasts, % GFP-positive cells imaging, 3 d; cells co-treated with 5-aza-dC sensitizer; scaled so ellipticine positive control = 100%; activation, % at 7.58 µM; 360,000 tested, 0.055% active;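 active means mean normalized replicate activation at least 10% and every replicate at or above 10%; inconclusive means only one of the two criteria met; inactive means mean below 10% and not all replicates reach 10%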;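 further: 0% = median of on-plate neutral control wells and 100% = ellipticine 6 µM median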
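Material: XiGFP fibroblasts, SV40-immortalized. Buffer or medium: DMEM plus 5-aza-dC sensitizer. Compound: single concentration per compound, delivered by pin transfer. Times: 3 days compound exposure. Controls: ellipticine 6 µM.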
NSD2 HMT inh: NSD2 (human) methyltransferase inhibition; O96028; NSD2 peptide methylation, AlphaScreen, 120 min; inhibition, % at 12.5 µM; 310,000 tested, 0.54% active; AID 743445; in the data active means inhibition above about 50%
SR-BI uptake up: activators of SR-BI mediated HDL lipid uptake. CHO ldlA[mSR-BI] cells, DiI-HDL uptake fluorescence, 3 h; 100 = double the neutral-control signal. activation, % at 12.5 µM. 320,000 tested, 0.096% active. AID 504775;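 active means mean replicate activation of at least 60% and every replicate at or above 60%; inconclusive means mean or all-replicate condition met, but not both; inactive means mean below 60% and not all replicates reaching 60%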;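 further: 0% = median plate neutral-control signal and 100% = twice that signal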
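Material: SR-BI-overexpressing, LDLR-lacking CHO cells | Dosing: Single compound concentration, delivered by pin transfer | Probe or stimulus: Labelled HDL, 10 µg/mL | Signal: Bottom-read cell fluorescence after medium removal, ex 550/em 595 nm | Schedule: 3 h, 37 °C | Evaluation: HDL uptake via cellular fluorescence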
* marks the source's active call; other numbers are inactive results; ? = inconclusive; · = no result given.

SMILES | ARNT TACC3 PPI | HGIII-sPLA2 inh | SR-BI HDL uptake | XiGFP reactiv | NSD2 HMT inh | SR-BI uptake up
CC(=O)N1CC(C)Oc2ccc(S(=O)(=O)NC(CC(=O)O)c3ccccc3)cc21 (centres undefined) | -11 | 1 | -17 | 0 | 0 | 17
COc1ccccc1N1CCN(C(=O)CCC(=O)N2CCN(c3ccccc3OC)CC2)CC1 | 0 | 0 | 70* | 0 | 1 | -70
COc1ccc(-n2cc(CNCCN3CCOC3=O)c(-c3ccccc3Cl)n2)cc1 | -1 | -2 | · | 0 | -2 | ·
CC(=O)N(C)C1=C(N2CCOCC2)C(=O)c2ccccc2C1=O | 19 | · | -32 | · | 98* | 32
N#Cc1ccc(-c2ccc(F)cc2)nc1SCC(=O)Nc1sc2c(c1C#N)CCC2 | -2 | -3 | 78* | · | -2 | -78
COc1cc(-c2ccc(Nc3ccccc3C(=O)O)c(OC)c2)ccc1Nc1ccccc1C(=O)O | 25 | -5 | 9 | 0 | 80* | -9
Cc1[nH]c(=O)[nH]c(=O)c1/C=N/NC(=O)[C@@H](N)CC(C)C | 65* | -1 | · | · | -22 | ·
C[C@H](CO)N1C[C@H](C)[C@H](CN(C)Cc2cccnc2)Oc2ncc(-c3cccc(C#N)c3)cc2C1=O | -10 | · | · | 0 | · | ·
CC(=O)Nc1ccc(NC(=O)CC2Nc3cccc4cccc(c34)NC2=O)cc1 (centres undefined) | 9 | -11 | 12 | · | 8 | -12
CCOP(=O)(OCC)C(Nc1ccccn1)c1ccccc1 (centres undefined) | · | -8 | -3 | · | -5 | 3
O=C(NN1C(=O)CSC1=S)C(=O)NN1C(=O)CSC1=S | 59* | 2 | -11 | 0 | -340 | 11
O=C(Nc1ccc(Cl)cc1)[C@@H]1[C@@H]2C(=O)N(c3ccc4ccccc4c3)C(=O)[C@@H]2[C@H]2C=CC=NN21 | -8 | -12 | 76* | · | -1 | -76
COc1ccc(C)cc1NC(=O)C1CCN(C(=O)Cc2ccccc2)CC1 | -7 | 3 | 76* | 0 | 2 | -76
COc1ccc(CCN2C(=O)CC(C(N)=O)SC2=Nc2ccc(F)cc2)cc1OC (centres undefined) | -1 | -12 | 6 | 0 | -1 | -6
CCOc1ccc(C(=O)Nc2nnc(NC(=S)Nc3ccccc3)s2)cc1 | -3 | 6 | 85* | 0 | -3 | -85
COc1ccc(C(=O)Nc2nc3c(s2)Cc2cc(OC)ccc2-3)cc1 | 28 | -9 | 87* | · | 12 | -87
COC(=O)C1C(=O)c2c([nH]c(C(=O)OC3CCCCCC3)c2C)CC1C (centres undefined) | 0 | -2 | 31 | 0 | · | -31
CCCCCCC(=O)Nc1nc(C)c(-c2csc(Nc3cc(OC)ccc3OC)n2)s1 | 6 | -9 | 106* | 0 | · | -106
CC(C)OCCCN1C(=O)c2[nH]nc(-c3ccccc3O)c2C1c1cccc(Cl)c1 (centres undefined) | -23 | -47 | 72* | · | 13 | -72
Nc1ccc(Nc2ccccc2)c(S(=O)(=O)O)c1 | 0 | 6 | · | 0 | 94* | ·
O=C(NNC(=O)c1ccccc1O)c1ccc(Cl)c(S(=O)(=O)N2CCc3ccccc32)c1 | 13 | 8 | 117* | 0 | 1 | -117
CCCCCC/C=N/Nc1nnc(Cc2ccc(OC)c(OC)c2)c(=O)[nH]1 | 54* | 4 | 4 | 0 | -2 | -4
Cc1ccc(C(=O)N2CC(=O)Nc3ccc(F)cc3C2c2ccccc2)cc1 (centres undefined) | 1 | -3 | -2 | 0 | 0 | 2
COc1ccc(N=Nc2c(C)[nH]c3ccccc23)cc1 | 9 | 7 | 88* | 0 | 10 | -88
CN1c2ccc(-c3cccc(C#N)c3)cc2[C@@H]2[C@@H](CCN2C(=O)CN2CCOCC2)[C@@H]1CO | -3 | · | · | 0 | · | ·
SMILES | ARNT TACC3 PPI | HGIII-sPLA2 inh | SR-BI HDL uptake | XiGFP reactiv | NSD2 HMT inh | SR-BI uptake up
Cc1cc(C)nc(N/N=C/C2=C(N3CCOCC3)C(=C/c3ccccc3)/CC2)n1 | 20 | -7 | 90* | 0 | 2 | -90
Nc1nc2ccc(C(=O)N3CCCCC3)cc2s1 | 47* | -1 | · | 0 | 1 | ·
Cc1cccc(S(=O)(=O)N[C@@H]2CC[C@H](CCn3cc(-c4ccccn4)nn3)O[C@H]2CO)c1 | · | · | · | 0 | · | ·
Cc1cc(/C=N/NC(=O)c2cccc(F)c2)c(C)n1-c1ccccc1 | -2 | 7 | 73* | 0 | 1 | -73
O=C(Cc1ccccc1)Nn1c(-c2ccccc2)nc2ccccc2c1=O | -20 | 15 | -9 | 0 | 22 | 9
O/N=C1/CCc2cccc3cccc1c23 | -3 | -8 | 0 | · | 0 | 0
